How the values were obtained:
[1] = target: Cytochrome P450 2C9 (Homo sapiens, UniProt P11712); assay: Inhibition of CYP2C9; type: ADME
[2] = target: T1, Substance-P receptor (Homo sapiens, UniProt P25103); assay: Antagonist activity at human recombinant NK1 receptor expressed in CHO cells assessed as remaining substance P level at 100 nM after 30 mins by [H3]-inositol phosphate release assay; type: functional, cell-based
Method in brief: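 CHO cells with recombinant human NK1 receptor, 2.5 × 10⁴ per well, plated overnight, then prelabelled overnight at 37 °C with [3H]-myo-inositol (10–25 Ci/mmol) in inositol-free medium with 0.02% BSA. LiCl 10 mM in HEPES-buffered inositol-free DMEM, 15 min. Antagonist at 100 nM or DMSO for 30 min, then substance P for 30 min. Stopped with formic acid. [3H]-inositol phosphate captured on yttrium silicate SPA beads, 2 h. Reported as % substance P response remaining.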

[3] = Volume of distribution in rat; type: ADME, organism-based; details: in vivo
[4] = Plasma clearance in dog; type: ADME, organism-based, Canis lupus familiaris
[5] = Metabolic stability in rhesus monkey microsomes assessed as compound remaining after 60 mins; type: ADME, Macaca mulatta, Microsome; details: read-out: Stability
Method in brief: (§1)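 Compound incubated 60 min with liver microsomes from human, dog, rat or rhesus; % parent remaining measured.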

[6] = species on record: Meriones unguiculatus; assay: Inhibition of GR-73632-induced foot tapping in Mongolian gerbil after 1 hr; type: functional; details: read-out: ID50 (the source's name)
Method in brief: (§2)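 Gerbils given antagonist at the dose and pretreatment time shown (1 mg/kg at 1 h, 3 mg/kg at 24 h); foot tapping then induced with the NK1 agonist GR73632. Read-out is % inhibition of tapping; ED50 or ID50 from dose–response.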

[7] = Half life in rat; type: ADME, organism-based; details: in vivo
[8] = Binding affinity to calcium channel
Method in brief: (§3)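 Ion channel binding assay; IC50 values calculated for sodium channel and for calcium channel (Dlz site).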

[9] = target: T1, Substance-P receptor; assay: Displacement of [125I]substance P from human NK1 receptor expressed in CHO cells in presence of 50% mongolian gerbil serum; type: cell-based
Method in brief: (§4)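 Radioligand binding: [125I]substance P displaced from human NK1 receptor expressed in CHO cells; IC50 determined. Also run with 50% serum added (human, dog, rhesus, rat or gerbil) to measure the serum shift.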

[10] = Half life in dog; type: ADME, organism-based, Canis lupus familiaris; details: in vivo
[11] = Metabolic stability in rat microsomes assessed as compound remaining after 60 mins; type: ADME, Microsome; details: read-out: Stability; method in brief: as §1
[12] = target: T1, Substance-P receptor; assay: Displacement of [125I]substance P from human NK1 receptor expressed in CHO cells in presence of 50% dog serum; type: cell-based; method in brief: as §4
[13] = Plasma clearance in rat; type: ADME, organism-based
[14] = Metabolic stability in dog microsomes assessed as compound remaining after 60 mins; type: ADME, Canis lupus familiaris, Microsome; details: read-out: Stability; method in brief: as §1
[15] = Mean residence time in rat; type: ADME, organism-based; details: in vivo
[16] = species on record: Meriones unguiculatus; assay: Inhibition of GR-73632-induced foot tapping in Mongolian gerbil after 24 hrs; type: functional; method in brief: as §2
[17] = Binding affinity to potassium channel IKr
[18] = target: T1, Substance-P receptor; assay: Displacement of [125I]substance P from human NK1 receptor expressed in CHO cells in presence of 50% rhesus monkey serum; type: cell-based; method in brief: as §4
[19] = target: T1, Substance-P receptor; assay: Displacement of [125I]substance P from human NK1 receptor expressed in CHO cells in presence of 50% human serum; type: cell-based; method in brief: as §4
[20] = target: T2, PXR (nuclear receptor subfamily 1 group I member 2) (Homo sapiens, UniProt O75469); assay: Inhibition of human PXR induction at 10 uM
T2 sequence (O75469 whole entry): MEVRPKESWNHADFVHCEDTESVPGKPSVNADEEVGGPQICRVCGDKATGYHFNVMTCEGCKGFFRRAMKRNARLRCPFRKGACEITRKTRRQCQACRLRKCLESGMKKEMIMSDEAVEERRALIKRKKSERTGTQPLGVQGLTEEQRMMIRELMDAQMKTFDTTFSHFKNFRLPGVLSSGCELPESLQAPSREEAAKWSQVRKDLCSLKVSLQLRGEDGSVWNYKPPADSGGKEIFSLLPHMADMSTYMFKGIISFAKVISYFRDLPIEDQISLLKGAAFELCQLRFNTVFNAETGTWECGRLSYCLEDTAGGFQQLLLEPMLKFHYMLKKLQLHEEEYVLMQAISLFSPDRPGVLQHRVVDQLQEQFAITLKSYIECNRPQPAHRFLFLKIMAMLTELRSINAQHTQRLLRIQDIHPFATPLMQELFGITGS
Method in brief: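 Human PXR induction measured at 10 µM compound, expressed as % of maximal induction.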

[21] = Metabolic stability in human microsomes assessed as compound remaining after 60 mins; type: ADME, Microsome; details: read-out: Stability; method in brief: as §1
[22] = Binding affinity to sodium channel; method in brief: as §3
[23] = target: T3, Nuclear receptor subfamily 1 group I member 2 (Homo sapiens, UniProt O75469); assay: Inhibition of human PXR induction
T3 sequence (O75469 whole entry): T2 sequence (O75469 whole entry)

[24] = target: T1, Substance-P receptor; assay: Displacement of [125I]substance P from human NK1 receptor expressed in CHO cells in presence of 50% rat serum; type: cell-based; method in brief: as §4
[25] = target: T1, Substance-P receptor; assay: Displacement of [125I]substance P from human NK1 receptor expressed in CHO cells; type: cell-based; method in brief: as §4
[26] = target: Cytochrome P450 2D6 (Homo sapiens, UniProt P10635); assay: Inhibition of CYP2D6; type: ADME
[27] = Ratio of drug level in brain to plasma in Mongolian gerbil; type: ADME, Meriones unguiculatus; details: read-out: BPR
[28] = target: Cytochrome P450 3A4 (Homo sapiens, UniProt P08684); assay: Inhibition of CYP3A4; type: ADME
[29] = Oral bioavailability in rat; type: ADME, organism-based; details: in vivo
[30] = test system: Meriones unguiculatus; assay: Inhibition of GR-73632-induced foot tapping in Mongolian gerbil at 3 mg/kg after 24 hrs; type: functional; method in brief: as §2

T1 sequence (P25103 whole entry): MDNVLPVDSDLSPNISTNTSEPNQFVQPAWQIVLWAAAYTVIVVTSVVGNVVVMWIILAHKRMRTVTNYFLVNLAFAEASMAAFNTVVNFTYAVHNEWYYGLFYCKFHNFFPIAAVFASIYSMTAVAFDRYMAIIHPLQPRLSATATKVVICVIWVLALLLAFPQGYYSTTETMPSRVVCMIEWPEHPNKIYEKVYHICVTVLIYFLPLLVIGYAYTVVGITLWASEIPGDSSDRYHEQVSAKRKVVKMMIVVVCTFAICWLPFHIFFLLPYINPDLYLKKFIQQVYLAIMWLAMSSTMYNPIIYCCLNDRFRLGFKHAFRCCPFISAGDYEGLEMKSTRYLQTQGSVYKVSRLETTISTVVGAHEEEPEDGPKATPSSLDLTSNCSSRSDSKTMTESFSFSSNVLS
Cytochrome P450 2D6, sequence (P10635 whole entry): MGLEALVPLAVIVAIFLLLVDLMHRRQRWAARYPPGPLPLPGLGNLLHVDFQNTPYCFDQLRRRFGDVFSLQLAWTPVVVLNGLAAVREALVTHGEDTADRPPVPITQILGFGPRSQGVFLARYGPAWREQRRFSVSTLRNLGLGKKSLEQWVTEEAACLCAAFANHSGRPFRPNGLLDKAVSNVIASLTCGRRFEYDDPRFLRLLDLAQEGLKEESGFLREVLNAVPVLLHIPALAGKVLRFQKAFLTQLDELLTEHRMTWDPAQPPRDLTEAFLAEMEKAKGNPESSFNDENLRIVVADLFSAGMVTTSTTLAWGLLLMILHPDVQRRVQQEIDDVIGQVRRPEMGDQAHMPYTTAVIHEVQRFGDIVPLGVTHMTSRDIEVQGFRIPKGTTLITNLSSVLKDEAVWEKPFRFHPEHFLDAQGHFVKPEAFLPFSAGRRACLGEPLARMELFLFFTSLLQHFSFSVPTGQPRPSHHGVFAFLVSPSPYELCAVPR
Cytochrome P450 3A4, sequence (P08684 whole entry): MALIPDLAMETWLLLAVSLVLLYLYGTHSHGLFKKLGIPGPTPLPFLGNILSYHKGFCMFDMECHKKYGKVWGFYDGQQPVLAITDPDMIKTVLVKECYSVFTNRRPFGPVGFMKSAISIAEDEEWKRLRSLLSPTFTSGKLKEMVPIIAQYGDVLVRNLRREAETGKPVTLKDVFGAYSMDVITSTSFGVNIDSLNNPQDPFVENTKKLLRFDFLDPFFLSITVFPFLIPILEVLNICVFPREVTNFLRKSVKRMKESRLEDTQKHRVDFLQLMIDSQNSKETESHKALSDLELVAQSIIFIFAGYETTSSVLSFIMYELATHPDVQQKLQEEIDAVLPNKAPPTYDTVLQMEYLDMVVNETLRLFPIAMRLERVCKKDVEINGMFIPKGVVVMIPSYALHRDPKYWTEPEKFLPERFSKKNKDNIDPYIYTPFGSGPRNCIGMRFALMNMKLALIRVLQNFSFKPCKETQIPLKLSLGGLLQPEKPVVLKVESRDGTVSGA
Cytochrome P450 2C9, sequence (P11712 whole entry): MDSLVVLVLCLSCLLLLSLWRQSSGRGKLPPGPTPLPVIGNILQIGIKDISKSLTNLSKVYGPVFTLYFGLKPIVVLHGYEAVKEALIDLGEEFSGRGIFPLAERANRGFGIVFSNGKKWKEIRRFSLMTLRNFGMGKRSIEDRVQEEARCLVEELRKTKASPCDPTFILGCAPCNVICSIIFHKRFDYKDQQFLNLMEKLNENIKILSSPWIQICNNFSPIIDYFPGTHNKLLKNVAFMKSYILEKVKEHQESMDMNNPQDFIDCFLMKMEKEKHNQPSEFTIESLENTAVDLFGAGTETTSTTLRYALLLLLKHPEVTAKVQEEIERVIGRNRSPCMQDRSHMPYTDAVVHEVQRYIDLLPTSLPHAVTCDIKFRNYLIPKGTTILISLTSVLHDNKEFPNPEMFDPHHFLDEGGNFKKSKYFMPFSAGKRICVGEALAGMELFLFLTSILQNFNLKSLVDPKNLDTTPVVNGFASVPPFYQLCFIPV

**Q.** For `C[C@@H](O[C@H]1CN2C(=O)[C@H]3C[C@@](C)(O)C[C@H]3[C@H]2[C@@H]1c1ccc(F)cc1)c1cc(C(F)(F)F)cc(C(F)(F)F)c1`, which IC50 [1] is on record?
**A.** 43.1 µM

**Q.** What about the Activity [2] of the same molecule?
**A.** 3%

**Q.** And the Vd [3]?
**A.** 4.03 L/kg

**Q.** And the clearance [4]?
**A.** 0.5 mL/min/kg

**Q.** What about the remaining at 1 h [5] of the same molecule?
**A.** 99%

**Q.** And the ED50 [6]?
**A.** 0.02 mg/kg

**Q.** And the half-life [7]?
**A.** 876 min

**Q.** And the IC50 [8]?
**A.** > 10 µM

**Q.** What about the IC50 [9] of the same molecule?
**A.** 1.9 nM

**Q.** And the half-life [10]?
**A.** 2.42 days

**Q.** And the remaining at 1 h [11]?
**A.** 96%

**Q.** What about the IC50 [12] of the same molecule?
**A.** 1.5 nM

**Q.** And the clearance [13]?
**A.** 3.24 mL/min/kg

**Q.** And the remaining at 1 h [14]?
**A.** 90%

**Q.** And the MRT [15]?
**A.** 4.67 h

**Q.** And the ED50 ([16]; read-out: ED50)?
**A.** 0.02 mg/kg

**Q.** What about the ED50 ([16]; read-out: ID50 (the source's name)) of the same molecule?
**A.** 0.02 mg/kg

**Q.** And the IC50 [17]?
**A.** 2470 nM

**Q.** What about the IC50 [18] of the same molecule?
**A.** 0.4 nM

**Q.** And the IC50 [19]?
**A.** 0.7 nM

**Q.** And the Emax at 10 µM [20]?
**A.** 37%

**Q.** What about the remaining at 1 h [21] of the same molecule?
**A.** 96%

**Q.** And the IC50 [22]?
**A.** > 10 µM

**Q.** What about the IC50 [23] of the same molecule?
**A.** 8.4 µM

**Q.** What about the IC50 [24] of the same molecule?
**A.** 0.4 nM

**Q.** And the IC50 [25]?
**A.** 0.061 nM

**Q.** What about the IC50 [26] of the same molecule?
**A.** 17.4 µM

**Q.** And the Kp [27]?
**A.** 0.5

**Q.** And the IC50 [28]?
**A.** 22.7 µM

**Q.** What about the bioavailability [29] of the same molecule?
**A.** 88.8%

**Q.** And the inhibition in vivo at 3 mg/kg [30]?
**A.** 100%
